Values after ≈ are worked out from the molar mass of the structure shown. Active and inactive are the calls of the source. No cut-off for these calls is given here.
Columns and labels:
[1] = Drug uptake in CD-1 mouse plasma at 10 mg/kg, po measured for 30 mins by LC-MS/MS analysis; format: ADME, organism-based; conditions: in vivo, 0.5 h
In short: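 Male CD-1 mice, 6-8 weeks, single oral dose 10 mg/kg in 80% Carbitol/20% saline (1.75 mg/ml). Sets of 3 mice bled and euthanized at 5, 15, 30 min to 24 h; plasma frozen ≤ −20 °C, acetonitrile-precipitated with internal standard, analysed by isocratic LC-MS/MS against calibration standards. Mean ± S.D. of 3 animals.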

[2] = test system: Mus musculus; experiment: Effect on spermatogenesis in CD-1 mouse assessed as spermatids in abnormal stage IX tubules at 5 mg/kg/day, po for 7 days measured after 4 weeks post-cessation of drug treatment by hematoxylin counter-staining based analysis; format: functional, organism-based; conditions: time 5.0 weeks
[3] = Solubility of compound in PBS at pH 7.4; format: physicochemical; conditions: buffer
In short: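 Solubility measured in PBS, pH 7.4.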

[4] = molecular target: T1, Retinoic acid receptor gamma (Homo sapiens, UniProt P13631); experiment: Agonist activity at recombinant human RAR-gamma expressed in mammalian cells by luciferase reporter gene based transactivation assay; format: cell-based
T1 sequence (P13631 whole entry): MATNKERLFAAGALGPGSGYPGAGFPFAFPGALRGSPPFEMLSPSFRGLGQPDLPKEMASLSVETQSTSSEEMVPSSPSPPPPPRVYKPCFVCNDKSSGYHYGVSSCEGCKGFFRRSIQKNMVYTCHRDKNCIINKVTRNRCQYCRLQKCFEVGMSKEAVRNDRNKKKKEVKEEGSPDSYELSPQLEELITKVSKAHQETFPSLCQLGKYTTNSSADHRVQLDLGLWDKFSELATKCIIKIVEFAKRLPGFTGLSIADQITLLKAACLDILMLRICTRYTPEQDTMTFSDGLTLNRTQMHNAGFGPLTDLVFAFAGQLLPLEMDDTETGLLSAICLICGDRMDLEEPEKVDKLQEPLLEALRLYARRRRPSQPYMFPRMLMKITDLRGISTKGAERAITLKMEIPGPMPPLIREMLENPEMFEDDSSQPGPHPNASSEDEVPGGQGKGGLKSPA
In short: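 Human RAR-subtype luciferase reporter cells (RARE-driven). Compounds in DMSO (final 0.4%) tested as 8-point dose response in triplicate. Incubated overnight at 37 °C in 5% CO2, then detection reagent 30 min at r.t. and luminescence measured. EC50 by four-parameter logistic fit, mean ± SEM from geometric mean of log EC50 across independent experiments.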

[5] = molecular target: T1, Retinoic acid receptor gamma; experiment: Antagonist activity at recombinant human RAR-gamma expressed in mammalian cells in presence of ATRA by luciferase reporter gene based transactivation assay; format: cell-based
In short: (§1)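 Compounds 8-point dose response in triplicate, DMSO final 0.4%; overnight at 37 °C, 5% CO2; luminescence after 30 min detection reagent. IC50 by four-parameter logistic fit; agonist-free wells set background.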

[6] = test system: Mus musculus; experiment: Effect on fertility in CD-1 mouse assessed as size of embryonic litters formed post-cessation of drug treatment at 5 mg/kg/day, po for 7 days followed by drug cessation and initiation of mating for 2 weeks; format: functional; conditions: time 3 weeks
[7] = test system: Mus musculus; experiment: Effect on spermatogenesis in CD-1 mouse assessed as sperm count at 5 mg/kg/day, po for 7 days measured after 4 weeks post-cessation of drug treatment by hemocytometry; format: functional; conditions: time 5 weeks
[8] = Metabolic stability in CD-1 mouse intestinal microsomes assessed as compound remaining at 2 x 10^-6 M in presence of NADPH measured for 60 mins; format: ADME, Intestine, Microsome; conditions: dose 2 10^-6M, read-out: Stability
In short: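 Male CD-1 mouse intestinal microsomes with NADPH, compound at 2.0 ×10−6 M, 60 min; percent parent remaining.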

[9] = molecular target: T2, Retinoic acid receptor alpha (Homo sapiens, UniProt P10276); experiment: Antagonist activity at recombinant human RAR-alpha expressed in mammalian cells in presence of 9-cis-RA by luciferase reporter gene based transactivation assay; format: cell-based; in short: as §1
T2 sequence (P10276 whole entry): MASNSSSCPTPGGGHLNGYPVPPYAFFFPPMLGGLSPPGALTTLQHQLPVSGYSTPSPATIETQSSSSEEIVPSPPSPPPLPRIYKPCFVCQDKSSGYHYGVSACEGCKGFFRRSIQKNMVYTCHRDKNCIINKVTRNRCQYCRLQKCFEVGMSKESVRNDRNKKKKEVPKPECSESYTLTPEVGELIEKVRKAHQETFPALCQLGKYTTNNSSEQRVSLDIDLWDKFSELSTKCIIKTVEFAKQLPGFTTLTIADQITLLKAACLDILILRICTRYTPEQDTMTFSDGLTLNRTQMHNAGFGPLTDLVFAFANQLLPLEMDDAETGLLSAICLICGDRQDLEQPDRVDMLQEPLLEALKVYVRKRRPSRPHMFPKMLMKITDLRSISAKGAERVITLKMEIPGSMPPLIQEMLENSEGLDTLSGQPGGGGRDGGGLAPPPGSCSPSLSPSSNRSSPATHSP

[10] = test system: Mus musculus; experiment: Effect on spermatogenesis in CD-1 mouse assessed as abnormality in spermatid translocation at 10 mg/kg/day, po for 2 weeks measured measured after 4 weeks post-cessation of drug treatment by hematoxylin counter-staining based analysis; format: functional, organism-based; conditions: time 6.0 weeks
In short: (§2)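 CD1 males given 10 mg/kg/day orally for 2 weeks dissolved in 20% aqueous Kollisolv (n = 10 per time point); vehicle-only controls n = 5. Testes collected one day or 4 weeks after cessation, fixed in 4% paraformaldehyde or Bouin's, paraffin-embedded, PAS-stained with hematoxylin counterstain and tubules staged by bright-field microscopy.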

[11] = test system: Mus musculus; experiment: Effect on spermatogenesis in CD-1 mouse assessed as abnormality in spermatid release at 5 mg/kg/day, po for 7 days measured after 4 weeks post-cessation of drug treatment by hematoxylin counter-staining based analysis; format: functional, organism-based; conditions: time 5.0 weeks
[12] = Metabolic stability in CD-1 mouse liver microsomes assessed as compound remaining in presence of NADPH measured for 60 mins at 10^-6 M; format: ADME, Microsome; conditions: dose 1 10^-6M, read-out: Stability
[13] = test system: Mus musculus; experiment: Effect on spermatogenesis in CD-1 mouse assessed as sperm count at 10 mg/kg/day, po for 2 weeks measured after 4 weeks post-cessation of drug treatment by hemocytometry (reference value: 50.30 +/- 5.90 x 10^6No_unit); format: functional; conditions: time 6 weeks
[14] = test system: Mus musculus; experiment: Effect on spermatogenesis in CD-1 mouse assessed as abnormal stage IX tubules at 10 mg/kg/day, po for 2 weeks measured measured after 4 weeks post-cessation of drug treatment by hematoxylin counter-staining based analysis; format: functional, organism-based; conditions: time 6.0 weeks; in short: as §2
[15] = Partition coefficient, logD of compound in 1-octanol/PBS at pH 7.4; format: physicochemical; conditions: octanol/water
In short: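 Distribution between 1-octanol and PBS at pH 7.4; log D reported.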

[16] = test system: Mus musculus; experiment: Effect on spermatogenesis in CD-1 mouse assessed as sperm count at 5 mg/kg/day, po for 7 days measured on day 1 post-cessation of drug treatment by hemocytometry (reference value: 55.50 +/- 8.18 x 10^6No_unit); format: functional; conditions: time 8 day
[17] = test system: Mus musculus; experiment: Effect on spermatogenesis in CD-1 mouse assessed as testicular weight at 5 mg/kg/day, po for 7 days measured on day 1 post-cessation of drug treatment (reference value: […] +/- 0.01 g); format: functional; conditions: time 8 day

Compound: Cc1ccc(C2=CC(C)(C)Oc3ccc(C(=O)Nc4ccc(C(=O)O)cc4)cc32)cc1
- Drug uptake [1]: Active
- Activity [2]: inactive
- solubility [3]: 4.2 µM (≈ 1.74 µg/mL)
- EC50 [4]: 520 nM
- IC50 [5]: 310 nM
- Activity [6]: 12.15
- Activity [7]: 54.9 10^6No_unit
- remaining at 1 h, 2 µM [8]: 100%
- IC50 [9]: 4.6 nM
- Activity [10]: inactive
- Activity [11]: inactive
- remaining at 1 h, 1 µM [12]: 100%
- Activity [13]: 44.75 10^6No_unit
- Activity [14]: inactive
- logD [15]: 3.35
- Activity [16]: 24.5 10^6No_unit
- Activity [17]: 0.11 g
